{"source": "ChEMBL document CHEMBL1148762", "about": "“Lysosome and HER3 (ErbB3) selective anticancer agent kahalalide F: semisynthetic modifications and antifungal lead-exploration studies” (J Med Chem, 2007)", "key": {"Fusarium proliferatum [1]": {"test_system": "Fusarium proliferatum", "test": "Antimicrobial activity against Fusarium proliferatum at 0.3 uM after 72 hrs by microtiter assay", "format": "functional", "how_it_was_run": "(§1)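 96-well microdilution broth assay with conidia (3 × 10^5 conidia/mL, harvested from 7-day PDA cultures and filtered) against F. oxysporum, F. proliferatum and F. solani at 0.3, 3 and 30 µM. Plates were held at 24 ± 1 °C under a 12 h photoperiod. Growth was read at 620 nm at 24, 48 and 72 h and reported as percent inhibition from mean absorbance with standard error.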"}, "Fusarium proliferatum [2]": {"test_system": "Fusarium proliferatum", "test": "Antimicrobial activity against Fusarium proliferatum at 3 uM after 48 hrs by microtiter assay", "format": "functional", "how_it_was_run": "as §1"}, "Fusarium proliferatum [3]": {"test_system": "Fusarium proliferatum", "test": "Antimicrobial activity against Fusarium proliferatum at 3 uM after 72 hrs by microtiter assay", "format": "functional", "how_it_was_run": "as §1"}, "Fusarium proliferatum [4]": {"test_system": "Fusarium proliferatum", "test": "Antimicrobial activity against Fusarium proliferatum at 0.3 uM after 48 hrs by microtiter assay", "format": "functional", "how_it_was_run": "as §1"}, "Fusarium oxysporum [5]": {"test_system": "Fusarium oxysporum", "test": "Antimicrobial activity against Fusarium oxysporum at 0.3 uM after 48 hrs by microtiter assay", "format": "functional", "how_it_was_run": "as §1"}, "Fusarium oxysporum [6]": {"test_system": "Fusarium oxysporum", "test": "Antimicrobial activity against Fusarium oxysporum at 0.3 uM after 72 hrs by microtiter assay", "format": "functional", "how_it_was_run": "as §1"}, "Fusarium solani [7]": {"test_system": "Fusarium solani", "test": "Antimicrobial activity against Fusarium solani at 0.3 uM after 48 hrs by microtiter assay", "format": "functional", "how_it_was_run": "as §1"}, "Fusarium solani [8]": {"test_system": "Fusarium solani", "test": "Antimicrobial activity against Fusarium solani at 0.3 uM after 72 hrs by microtiter assay", "format": "functional", "how_it_was_run": "as §1"}, "Fusarium oxysporum [9]": {"test_system": "Fusarium oxysporum", "test": "Antimicrobial activity against Fusarium oxysporum at 3 uM after 48 hrs by microtiter assay", "format": "functional", "how_it_was_run": "as §1"}, "Fusarium oxysporum [10]": {"test_system": "Fusarium oxysporum", "test": "Antimicrobial activity against Fusarium oxysporum at 3 uM after 72 hrs by microtiter assay", "format": "functional", "how_it_was_run": "as §1"}, "Fusarium solani [11]": {"test_system": "Fusarium solani", "test": "Antimicrobial activity against Fusarium solani at 3 uM after 48 hrs by microtiter assay", "format": "functional", "how_it_was_run": "as §1"}, "Fusarium solani [12]": {"test_system": "Fusarium solani", "test": "Antimicrobial activity against Fusarium solani at 3 uM after 72 hrs by microtiter assay", "format": "functional", "how_it_was_run": "as §1"}, "Fusarium oxysporum [13]": {"test_system": "Fusarium oxysporum", "test": "Antimicrobial activity against Fusarium oxysporum at 30 uM after 48 hrs by microtiter assay", "format": "functional", "how_it_was_run": "as §1"}, "Fusarium oxysporum [14]": {"test_system": "Fusarium oxysporum", "test": "Antimicrobial activity against Fusarium oxysporum at 30 uM after 72 hrs by microtiter assay", "format": "functional", "how_it_was_run": "as §1"}, "Fusarium solani [15]": {"test_system": "Fusarium solani", "test": "Antimicrobial activity against Fusarium solani at 30 uM after 48 hrs by microtiter assay", "format": "functional", "how_it_was_run": "as §1"}, "Fusarium solani [16]": {"test_system": "Fusarium solani", "test": "Antimicrobial activity against Fusarium solani at 30 uM after 72 hrs by microtiter assay", "format": "functional", "how_it_was_run": "as §1"}, "Fusarium proliferatum [17]": {"test_system": "Fusarium proliferatum", "test": "Antimicrobial activity against Fusarium proliferatum at 30 uM after 48 hrs by microtiter assay", "format": "functional", "how_it_was_run": "as §1"}, "Fusarium proliferatum [18]": {"test_system": "Fusarium proliferatum", "test": "Antimicrobial activity against Fusarium proliferatum at 30 uM after 72 hrs by microtiter assay", "format": "functional", "how_it_was_run": "as §1"}, "Fusarium proliferatum [19]": {"test_system": "Fusarium proliferatum", "test": "Fungistatic activity against Fusarium proliferatum at 30 uM after 72 hrs by microtiter plate assay", "format": "functional, organism-based", "how_it_was_run": "(§2)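 Conidia come from 7-day potato dextrose agar cultures, filtered and set photometrically (625 nm) to 3 × 10^5 conidia/mL. They are exposed to compound at 30 µM in 96-well microdilution broth at 24 ± 1 °C under a 12 h photoperiod. After 72 h, 20 µL per well is subcultured on drug-free potato dextrose agar at 28 °C for 3 days. No regrowth is scored fungicidal; regrowth is scored fungistatic.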"}, "Fusarium solani [20]": {"test_system": "Fusarium solani", "test": "Fungistatic activity against Fusarium solani at 30 uM after 72 hrs by microtiter plate assay", "format": "functional, organism-based", "how_it_was_run": "as §2"}, "Fusarium oxysporum [21]": {"test_system": "Fusarium oxysporum", "test": "Fungistatic activity against Fusarium oxysporum at 30 uM after 72 hrs by microtiter plate assay", "format": "functional, organism-based", "how_it_was_run": "as §2"}, "Fusarium proliferatum [22]": {"test_system": "Fusarium proliferatum", "test": "Fungicidal activity against Fusarium proliferatum at 30 uM after 72 hrs by microtiter plate assay", "format": "functional, organism-based", "how_it_was_run": "(§3)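 After 72 h of microtiter broth exposure at 30 µM, 20 µL from each well was plated onto compound-free potato dextrose agar and incubated 3 days at 28 °C. No regrowth was scored fungicidal; regrowth was scored fungistatic.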"}, "Fusarium solani [23]": {"test_system": "Fusarium solani", "test": "Fungicidal activity against Fusarium solani at 30 uM after 72 hrs by microtiter assay", "format": "functional, organism-based", "how_it_was_run": "as §3"}, "Fusarium proliferatum [24]": {"test_system": "Fusarium proliferatum", "test": "Antifungal activity against Fusarium proliferatum at 20 ug/mL after 3 days by fluorescence assay", "format": "functional, organism-based", "how_it_was_run": "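Fusarium proliferatum conidia in potato dextrose broth in a tube with the coumarin (DEAC)-labelled probe at 20 µg/mL, held at 24 ± 1 °C. Hyphae and mycelia were viewed at 4, 8, 16, 24, 48 and 72 h by light and epifluorescence microscopy at 400× and 1000×. Conidia were first checked for autofluorescence.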"}, "Fusarium oxysporum [25]": {"test_system": "Fusarium oxysporum", "test": "Fungicidal activity against Fusarium oxysporum at 30 uM after 72 hrs by microtiter plate assay", "format": "functional, organism-based", "how_it_was_run": "as §3"}}, "note": "Activity calls are given as the source filed them. The rule behind the calls is not given here."}
{"smiles": "O=C1C2CC=CCC2C(=O)N1SC(Cl)(Cl)Cl", "note": "(stereo unspecified) [CAPTAN]", "values": [{"measurement": "inhibition at 0.3 µM", "setting": "Fusarium proliferatum [1]", "result": 3, "unit": "%"}, {"measurement": "inhibition at 3 µM", "setting": "Fusarium proliferatum [2]", "result": 12, "unit": "%"}, {"measurement": "inhibition at 3 µM", "setting": "Fusarium proliferatum [3]", "result": 0, "unit": "%"}, {"measurement": "inhibition at 0.3 µM", "setting": "Fusarium proliferatum [4]", "result": 6, "unit": "%"}, {"measurement": "inhibition at 0.3 µM", "setting": "Fusarium oxysporum [5]", "result": 0.2, "unit": "%"}, {"measurement": "inhibition at 0.3 µM", "setting": "Fusarium oxysporum [6]", "result": 0, "unit": "%"}, {"measurement": "inhibition at 0.3 µM", "setting": "Fusarium solani [7]", "result": 0, "unit": "%"}, {"measurement": "inhibition at 0.3 µM", "setting": "Fusarium solani [8]", "result": 0, "unit": "%"}, {"measurement": "inhibition at 3 µM", "setting": "Fusarium oxysporum [9]", "result": 7.6, "unit": "%"}, {"measurement": "inhibition at 3 µM", "setting": "Fusarium oxysporum [10]", "result": 0, "unit": "%"}, {"measurement": "inhibition at 3 µM", "setting": "Fusarium solani [11]", "result": 5.1, "unit": "%"}, {"measurement": "inhibition at 3 µM", "setting": "Fusarium solani [12]", "result": 0, "unit": "%"}, {"measurement": "inhibition at 30 µM", "setting": "Fusarium oxysporum [13]", "result": 99.5, "unit": "%"}, {"measurement": "inhibition at 30 µM", "setting": "Fusarium oxysporum [14]", "result": 98.1, "unit": "%"}, {"measurement": "inhibition at 30 µM", "setting": "Fusarium solani [15]", "result": 90.7, "unit": "%"}, {"measurement": "inhibition at 30 µM", "setting": "Fusarium solani [16]", "result": 47.9, "unit": "%"}, {"measurement": "inhibition at 30 µM", "setting": "Fusarium proliferatum [17]", "result": 100, "unit": "%"}, {"measurement": "inhibition at 30 µM", "setting": "Fusarium proliferatum [18]", "result": 100, "unit": "%"}, {"measurement": "Activity", "setting": "Fusarium proliferatum [19]", "result": "Active"}, {"measurement": "Activity", "setting": "Fusarium solani [20]", "result": "Active"}, {"measurement": "Activity", "setting": "Fusarium oxysporum [21]", "result": "Active"}]}
{"smiles": "CO/C=C(/C(=O)OC)c1ccccc1Oc1cc(Oc2ccccc2C#N)ncn1", "note": "[AZOXYSTROBIN]", "values": [{"measurement": "inhibition at 0.3 µM", "setting": "Fusarium proliferatum [1]", "result": 0, "unit": "%"}, {"measurement": "inhibition at 3 µM", "setting": "Fusarium proliferatum [2]", "result": 21.7, "unit": "%"}, {"measurement": "inhibition at 3 µM", "setting": "Fusarium proliferatum [3]", "result": 14.8, "unit": "%"}, {"measurement": "inhibition at 0.3 µM", "setting": "Fusarium proliferatum [4]", "result": 0, "unit": "%"}, {"measurement": "inhibition at 0.3 µM", "setting": "Fusarium oxysporum [5]", "result": 22.7, "unit": "%"}, {"measurement": "inhibition at 0.3 µM", "setting": "Fusarium oxysporum [6]", "result": 15.3, "unit": "%"}, {"measurement": "inhibition at 0.3 µM", "setting": "Fusarium solani [7]", "result": 16.6, "unit": "%"}, {"measurement": "inhibition at 0.3 µM", "setting": "Fusarium solani [8]", "result": 11.7, "unit": "%"}, {"measurement": "inhibition at 3 µM", "setting": "Fusarium oxysporum [9]", "result": 32.3, "unit": "%"}, {"measurement": "inhibition at 3 µM", "setting": "Fusarium oxysporum [10]", "result": 7.1, "unit": "%"}, {"measurement": "inhibition at 3 µM", "setting": "Fusarium solani [11]", "result": 25.3, "unit": "%"}, {"measurement": "inhibition at 3 µM", "setting": "Fusarium solani [12]", "result": 15, "unit": "%"}, {"measurement": "inhibition at 30 µM", "setting": "Fusarium oxysporum [13]", "result": 77.2, "unit": "%"}, {"measurement": "inhibition at 30 µM", "setting": "Fusarium oxysporum [14]", "result": 32.9, "unit": "%"}, {"measurement": "inhibition at 30 µM", "setting": "Fusarium solani [15]", "result": 62.7, "unit": "%"}, {"measurement": "inhibition at 30 µM", "setting": "Fusarium solani [16]", "result": 51.7, "unit": "%"}, {"measurement": "inhibition at 30 µM", "setting": "Fusarium proliferatum [17]", "result": 53, "unit": "%"}, {"measurement": "inhibition at 30 µM", "setting": "Fusarium proliferatum [18]", "result": 40.7, "unit": "%"}, {"measurement": "Activity", "setting": "Fusarium proliferatum [19]", "result": "Active"}, {"measurement": "Activity", "setting": "Fusarium solani [20]", "result": "Active"}, {"measurement": "Activity", "setting": "Fusarium oxysporum [21]", "result": "Active"}]}
{"smiles": "C/C=C1\\NC(=O)[C@H](Cc2ccccc2)NC(=O)[C@@H](C(C)C)NC(=O)[C@@H]([C@@H](C)CC)NC(=O)[C@H](NC(=O)[C@H](NC(=O)[C@H](CCCNC(=O)c2cc3ccc(N(CC)CC)cc3oc2=O)NC(=O)[C@H]2CCCN2C(=O)[C@@H](NC(=O)[C@H](NC(=O)[C@H](NC(=O)[C@@H](NC(=O)CCCC(C)C)C(C)C)[C@H](C)O)C(C)C)C(C)C)[C@@H](C)CC)[C@@H](C)OC(=O)[C@H](C(C)C)NC1=O", "values": [{"measurement": "Activity", "setting": "Fusarium proliferatum [22]", "result": "inactive"}, {"measurement": "Activity", "setting": "Fusarium solani [23]", "result": "inactive"}, {"measurement": "Activity", "setting": "Fusarium proliferatum [24]", "result": "inactive"}, {"measurement": "Activity", "setting": "Fusarium oxysporum [25]", "result": "inactive"}]}
